Test results published in ChEMBL document CHEMBL1255494, “In vivo comparison of the pharmacodynamic targets for echinocandin drugs against Candida species” (Antimicrob Agents Chemother, 2010).
Values after ≈ are worked out from the molar mass of the structure shown.

Experiments:
Candida parapsilosis [1] = assay: Antifungal activity against Candida parapsilosis 20435.057 after 24 hrs; format: functional; details: Lodderomyces parapsilosis, 20435.057, 24 h
Summary of the method: (§1)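 MICs by CLSI M27-A3 broth dilution in RPMI 1640, inoculum 0.5 × 10³ to 2.5 × 10³ cells/ml, 35°C. Read visually at 24 h as the lowest concentration giving ≥50% growth reduction versus control. Run on three occasions in duplicate and reported as the mean. C. krusei ATCC 6258 and C. parapsilosis ATCC 22019 served as QC strains.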

Nakaseomyces glabratus [2] = assay: Antifungal activity against Candida glabrata 5376 after 24 hrs; format: functional; details: Nakaseomyces glabratus, 5376, 24 h
Summary of the method: (§2)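 Broth microdilution per CLSI M27-A3 in RPMI 1640; inoculum 0.5 × 10³ to 2.5 × 10³ cells/ml, 35°C. […] Three separate occasions in duplicate, mean reported; C. krusei ATCC 6258 and C. parapsilosis ATCC 22019 as daily QC.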

Nakaseomyces glabratus [3] = assay: Antifungal activity against Candida glabrata 33616 after 24 hrs; format: functional; details: Nakaseomyces glabratus, 33616, 24 h; summary of the method: as §1
Candida parapsilosis [4] = assay: Antifungal activity against Candida parapsilosis 20477.048 after 24 hrs; format: functional; details: Lodderomyces parapsilosis, 20477.048, 24 h; summary of the method: as §1
Candida parapsilosis [5] = assay: Antifungal activity against Candida parapsilosis 20511.092 after 24 hrs; format: functional; details: Lodderomyces parapsilosis, 20511.092, 24 h; summary of the method: as §1
Nakaseomyces glabratus [6] = assay: Antifungal activity against Candida glabrata infected in neutropenic ICR Swiss mouse assessed log reduction in bacterial count […]; format: functional
Summary of the method: (§3)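 Female ICR Swiss mice, neutropenic via cyclophosphamide s.c. (150 mg/kg day −4, 100 mg/kg day −1 and day +2), infected by tail-vein injection of clinical isolates 2 h before therapy. Intraperitoneal dosing every 24 h for 4 days, 4–6 dose levels from 0.078 to 160 mg/kg, 3 mice per regimen. Kidney CFU counted at 96 h. Sigmoid dose-effect fit gives static dose and 1 log kill dose relative to burden at start of therapy.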

Nakaseomyces glabratus [7] = assay: Antifungal activity against Candida glabrata infected in ICR Swiss mouse; format: functional; summary of the method: as §3
Candida parapsilosis [8] = assay: Antifungal activity against Candida parapsilosis 20489.085 after 24 hrs; format: functional; details: Lodderomyces parapsilosis, 20489.085, 24 h; summary of the method: as §2
Candida parapsilosis [9] = assay: Antifungal activity against Candida parapsilosis 20423.072 after 24 hrs; format: functional; details: Lodderomyces parapsilosis, 20423.072, 24 h; summary of the method: as §1
Candida albicans [10] = assay: Antifungal activity against Candida albicans infected in ICR Swiss mouse; format: functional; summary of the method: as §3
Candida albicans [11] = assay: Antifungal activity against Candida albicans 570 after 24 hrs; format: functional; details: Candida albicans, 570, 24 h; summary of the method: as §1
Candida parapsilosis [12] = assay: Antifungal activity against Candida parapsilosis infected in ICR Swiss mouse assessed log reduction in bacterial count […]; format: functional; summary of the method: as §3
Nakaseomyces glabratus [13] = assay: Antifungal activity against Candida glabrata 33609 after 24 hrs; format: functional; details: Nakaseomyces glabratus, 33609, 24 h; summary of the method: as §2
Candida parapsilosis [14] = assay: Antifungal activity against Candida parapsilosis 20553.009 after 24 hrs; format: functional; details: Lodderomyces parapsilosis, 20553.009, 24 h; summary of the method: as §1
Candida parapsilosis [15] = assay: Antifungal activity against Candida parapsilosis 20557.012 after 24 hrs; format: functional; details: Lodderomyces parapsilosis, 20557.012, 24 h; summary of the method: as §1
Nakaseomyces glabratus [16] = assay: Antifungal activity against Candida glabrata 513 after 24 hrs; format: functional; details: Nakaseomyces glabratus, 513, 24 h; summary of the method: as §2
Nakaseomyces glabratus [17] = assay: Fungistatic activity against Candida glabrata infected in neutropenic ICR Swiss mouse after 24 hrs; format: functional; summary of the method: as §3
Nakaseomyces glabratus [18] = assay: Antifungal activity against Candida glabrata 34341 after 24 hrs; format: functional; details: Nakaseomyces glabratus, 34341, 24 h; summary of the method: as §1
Candida parapsilosis [19] = assay: Antifungal activity against Candida parapsilosis 20519.069 after 24 hrs; format: functional; details: Lodderomyces parapsilosis, 20519.069, 24 h; summary of the method: as §1
Candida parapsilosis [20] = assay: Antifungal activity against Candida parapsilosis 20477.078 after 24 hrs; format: functional; details: Lodderomyces parapsilosis, 20477.078, 24 h; summary of the method: as §1
Candida albicans [21] = assay: Antifungal activity against Candida albicans 98-17 after 24 hrs; format: functional; details: 98-17, 24 h; summary of the method: as §1
Candida metapsilosis = assay: Antifungal activity against Candida metapsilosis 20463.02 after 24 hrs; format: functional; details: Lodderomyces metapsilosis, 20463.02, 24 h; summary of the method: as §1
Candida albicans [22] = assay: Antifungal activity against Candida albicans K1 after 24 hrs; format: functional; details: K1, 24 h; summary of the method: as §2
[23] = Cmax in Candida albicans infected neutropenic ICR Swiss mouse at 20 mg/kg, ip; format: ADME, organism-based; design: dose 20 mg/kg, route intraperitoneal; details: ICR Swiss, in vivo
Summary of the method: (§4)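 Neutropenic female ICR Swiss mice (cyclophosphamide sc at 150 mg/kg on day −4, 100 mg/kg on day −1 and day +2) infected iv via tail vein with Candida; single ip doses of 5, 20 or 80 mg/kg. Serum drawn from 3 mice per time point at eight time points and assayed by microbiologic assay (C. albicans K1) or […]. Noncompartmental analysis; AUC by trapezoidal rule.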

Candida albicans [24] = assay: Antifungal activity against Candida albicans 98-234 after 24 hrs; format: functional; details: 98-234, 24 h; summary of the method: as §1
Candida albicans [25] = assay: Antifungal activity against Candida albicans infected in ICR Swiss mouse assessed as log reduction in bacterial count […]; format: functional; summary of the method: as §3
[26] = Cmax in Candida albicans infected neutropenic ICR Swiss mouse at 80 mg/kg, ip; format: ADME, organism-based; design: dose 80 mg/kg, route intraperitoneal; details: ICR Swiss, in vivo; summary of the method: as §4
Nakaseomyces glabratus [27] = assay: Antifungal activity against Candida glabrata 35315 after 24 hrs; format: functional; details: Nakaseomyces glabratus, 35315, 24 h; summary of the method: as §1
[28] = AUC (0 to 24 hrs) in Candida albicans infected neutropenic ICR Swiss mouse at 20 mg/kg, ip; format: ADME, organism-based; design: time < 24 hr, dose 20 mg/kg, route intraperitoneal; details: plasma; summary of the method: as §4
Nakaseomyces glabratus [29] = assay: Antifungal activity against Candida glabrata 5592 after 24 hrs; format: functional; details: Nakaseomyces glabratus, 5592, 24 h; summary of the method: as §2
Candida albicans [30] = assay: Antifungal activity against Candida albicans 580 after 24 hrs; format: functional; details: Candida albicans, 580, 24 h; summary of the method: as §2
Candida parapsilosis [31] = assay: Antifungal activity against Candida parapsilosis 20385.079 after 24 hrs; format: functional; details: Lodderomyces parapsilosis, 20385.079, 24 h; summary of the method: as §1
Candida albicans [32] = assay: Antifungal activity against Candida albicans 98-210 after 24 hrs; format: functional; details: 98-210, 24 h; summary of the method: as §2
Candida parapsilosis [33] = assay: Antifungal activity against Candida parapsilosis 20562.03 after 24 hrs; format: functional; details: Lodderomyces parapsilosis, 20562.03, 24 h; summary of the method: as §1
Nakaseomyces glabratus [34] = assay: Antifungal activity against Candida glabrata 32930 after 24 hrs; format: functional; details: Nakaseomyces glabratus, 32930, 24 h; summary of the method: as §2
Candida orthopsilosis = assay: Antifungal activity against Candida orthopsilosis 20577.055 after 24 hrs; format: functional; details: Lodderomyces orthopsilosis, 20577.055, 24 h; summary of the method: as §1
Candida parapsilosis [35] = assay: Fungistatic activity against Candida parapsilosis infected in neutropenic ICR Swiss mouse after 24 hrs; format: functional; summary of the method: as §3
Mus musculus = assay: Protein binding in Candida albicans infected neutropenic ICR Swiss mouse at 80 mg/kg, ip; format: ADME, organism-based; design: dose 80 mg/kg, route intraperitoneal; details: in vivo
[36] = AUC (0 to 24 hrs) in Candida albicans infected neutropenic ICR Swiss mouse at 5 mg/kg, ip; format: ADME, organism-based; design: time < 24 hr, dose 5 mg/kg, route intraperitoneal; details: plasma; summary of the method: as §4
Candida parapsilosis [37] = assay: Antifungal activity against Candida parapsilosis infected in ICR Swiss mouse; format: functional; summary of the method: as §3
Candida albicans [38] = assay: Fungistatic activity against Candida albicans infected in neutropenic ICR Swiss mouse after 24 hrs; format: functional; summary of the method: as §3
[39] = Cmax in Candida albicans infected neutropenic ICR Swiss mouse at 5 mg/kg, ip; format: ADME, organism-based; design: dose 5 mg/kg, route intraperitoneal; details: ICR Swiss, in vivo; summary of the method: as §4
Candida parapsilosis [40] = assay: Antifungal activity against Candida parapsilosis 20450.096 after 24 hrs; format: functional; details: Lodderomyces parapsilosis, 20450.096, 24 h; summary of the method: as §1
Candida parapsilosis [41] = assay: Antifungal activity against Candida parapsilosis 20423.078 after 24 hrs; format: functional; details: Lodderomyces parapsilosis, 20423.078, 24 h; summary of the method: as §1
[42] = AUC (0 to 24 hrs) in Candida albicans infected neutropenic ICR Swiss mouse at 80 mg/kg, ip; format: ADME, organism-based; design: time < 24 hr, dose 80 mg/kg, route intraperitoneal; details: plasma; summary of the method: as §4

CC[C@H](C)C[C@H](C)CCCCCCCCC(=O)N[C@H]1C[C@@H](O)[C@@H](NCCN)NC(=O)[C@@H]2[C@@H](O)CCN2C(=O)[C@H]([C@H](O)CCN)NC(=O)[C@H]([C@H](O)[C@@H](O)c2ccc(O)cc2)NC(=O)[C@@H]2C[C@@H](O)CN2C(=O)[C@H]([C@@H](C)O)NC1=O [CASPOFUNGIN]
MIC (Candida parapsilosis [1]): 0.06 µg/mL (≈ 0.0549 µM) | MIC (Nakaseomyces glabratus [2]): 0.03 µg/mL (≈ 0.0274 µM) | MIC (Nakaseomyces glabratus [3]): 0.25 µg/mL (≈ 0.229 µM) | MIC (Candida parapsilosis [4]): 4 µg/mL (≈ 3.66 µM) | MIC (Candida parapsilosis [5]): 0.06 µg/mL (≈ 0.0549 µM) | Activity (Nakaseomyces glabratus [6]): 1.16 mg/kg | Emax (Nakaseomyces glabratus [7]): 7 log10 CFU/kidneys | ED50 (Nakaseomyces glabratus [7]; Nakaseomyces glabratus): 6.9 mg/kg | MIC (Candida parapsilosis [8]): 0.25 µg/mL (≈ 0.229 µM) | MIC (Candida parapsilosis [9]): 0.12 µg/mL (≈ 0.11 µM) | Emax (Candida albicans [10]): 4.1 log10 CFU/kidneys | ED50 (Candida albicans [10]; Candida albicans): 8 mg/kg | MIC (Candida albicans [11]): 0.12 µg/mL (≈ 0.11 µM) | Activity (Candida parapsilosis [12]): 9.84 mg/kg | MIC (Nakaseomyces glabratus [13]): 0.03 µg/mL (≈ 0.0274 µM) | MIC (Candida parapsilosis [14]): 1 µg/mL (≈ 0.915 µM) | MIC (Candida parapsilosis [15]): 0.12 µg/mL (≈ 0.11 µM) | MIC (Nakaseomyces glabratus [16]): 0.03 µg/mL (≈ 0.0274 µM) | Activity (Nakaseomyces glabratus [17]): 0.33 mg/kg | MIC (Nakaseomyces glabratus [18]): 0.25 µg/mL (≈ 0.229 µM) | MIC (Candida parapsilosis [19]): 1 µg/mL (≈ 0.915 µM) | MIC (Candida parapsilosis [20]): 0.5 µg/mL (≈ 0.457 µM) | MIC (Candida albicans [21]): 0.12 µg/mL (≈ 0.11 µM) | MIC (Candida metapsilosis): 0.06 µg/mL (≈ 0.0549 µM) | MIC (Candida albicans [22]): 0.03 µg/mL (≈ 0.0274 µM) | Cmax [23]: 26000 ng/mL | MIC (Candida albicans [24]): 0.03 µg/mL (≈ 0.0274 µM) | Activity (Candida albicans [25]): 2.91 mg/kg | Cmax [26]: 58000 ng/mL | MIC (Nakaseomyces glabratus [27]): 0.12 µg/mL (≈ 0.11 µM) | AUC(0-t) at 24 h [28]: 345 µg·h/mL | MIC (Nakaseomyces glabratus [29]): 0.03 µg/mL (≈ 0.0274 µM) | MIC (Candida albicans [30]): 0.03 µg/mL (≈ 0.0274 µM) | MIC (Candida parapsilosis [31]): 0.5 µg/mL (≈ 0.457 µM) | MIC (Candida albicans [32]): 0.02 µg/mL (≈ 0.0183 µM) | MIC (Candida parapsilosis [33]): 0.25 µg/mL (≈ 0.229 µM) | MIC (Nakaseomyces glabratus [34]): 0.03 µg/mL (≈ 0.0274 µM) | MIC (Candida orthopsilosis): 0.06 µg/mL (≈ 0.0549 µM) | Activity (Candida parapsilosis [35]): 3.56 mg/kg | Activity (Mus musculus): 97% | AUC(0-t) at 24 h [36]: 164 µg·h/mL | Emax (Candida parapsilosis [37]): 5.5 log10 CFU/kidneys | ED50 (Candida parapsilosis [37]; Lodderomyces parapsilosis): 10.4 mg/kg | Activity (Candida albicans [38]): 0.72 mg/kg | Cmax [39]: 18000 ng/mL | MIC (Candida parapsilosis [40]): 0.5 µg/mL (≈ 0.457 µM) | MIC (Candida parapsilosis [41]): 0.25 µg/mL (≈ 0.229 µM) | AUC(0-t) at 24 h [42]: 667 µg·h/mL
